ChEMBL document CHEMBL3808334, “Synthesis and in vitro evaluation of novel triazine analogues as anticancer agents and their interaction studies with bovine serum albumin” (Eur J Med Chem, 2016)

How the values were obtained:
Assay type in all cases: functional
T47D [1] = assay: Growth inhibition of human T47D cells incubated for 48 hrs by sulforhodamine B assay
How it was run: (§1)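 Cells were plated at 5,000–40,000 per well according to doubling time and preincubated 24 h at 37 °C in 5% CO2; time-zero plates were then TCA-fixed. Five concentrations (10-fold or ½-log dilutions, DMSO stock) were incubated 48 h. Cells were TCA-fixed, stained with 0.4% SRB and read at 515 nm. GI50 was taken where [(Ti−Tz)/(C−Tz)]×100 = 50.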

[2] = Growth inhibition of human HCC2998 cells assessed as cell growth at 10^-7 M incubated for 48 hrs by sulforhodamine B assay; conditions: HCC 2998, 48 h, read-out: Activity
How it was run: (§2)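 Cells seeded at 5,000–40,000/well according to doubling time and preincubated 24 h at 37 °C, 5% CO2. Time-zero plates were TCA-fixed. DMSO concentrate was diluted in medium with 50 µg/ml gentamicin to give five concentrations (10-fold or ½ log steps), then exposed 48 h. Cells were TCA-fixed, stained with 0.4% SRB and read at 515 nm. Percent growth was taken against time-zero and control; GI50, TGI and LC50 derived.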

NCI-H322M = assay: Growth inhibition of human NCI-H322M cells assessed as cell growth at 10^-4 M incubated for 48 hrs by sulforhodamine B assay; conditions: read-out: Activity
786-0 [3] = assay: Growth inhibition of human 786-0 cells assessed as cell growth at 10^-8 M incubated for 48 hrs by sulforhodamine B assay; conditions: 786-0, 48 h, read-out: Activity
How it was run: (§3)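 Five-dose assay: five concentrations from 10-fold or ½-log serial dilutions. Cells are plated at 5,000–40,000 per well according to doubling time, grown 24 h, then exposed 48 h at 37 °C, 5% CO₂. Fixed with cold 50% TCA (final addition) for 60 min at 4 °C and stained with 0.4% SRB in 1% acetic acid. Bound dye is solubilized in 10 mM Tris base and read at 515 nm. GI₅₀ is where [(Ti−Tz)/(C−Tz)]×100 = 50, with a time-zero plate as Tz.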

[4] = Growth inhibition of human OVCAR5 cells assessed as cell growth at 10 uM incubated for 48 hrs by sulforhodamine B assay; conditions: OVCAR-5, 48 h, read-out: Activity
[5] = Growth inhibition of human SKOV3 cells assessed as cell growth at 10^-7 M incubated for 48 hrs by sulforhodamine B assay; conditions: SK-OV-3, 48 h, read-out: Activity
[6] = Growth inhibition of human SW620 cells assessed as cell growth at 10^-8 M incubated for 48 hrs by sulforhodamine B assay; conditions: SW-620, 48 h, read-out: Activity
786-0 [7] = assay: Growth inhibition of human 786-0 cells assessed as cell growth at 10^-5 M incubated for 48 hrs by sulforhodamine B assay; conditions: 786-0, 48 h, read-out: Activity; how it was run: as §3
[8] = Growth inhibition of human HL-60(TB) cells incubated for 48 hrs by sulforhodamine B assay; conditions: HL-60, 48 h
How it was run: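 Five-concentration, 48 h SRB screen (10-fold or ½-log dilutions from a 400× DMSO concentrate; 24 h preincubation at 37 °C, 5% CO₂; time-zero plate; A515). GI50 was solved from (Ti−Tz)/(C−Tz)×100 = 50. TGI was taken where Ti = Tz, and LC50 from (Ti−Tz)/[…].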

[9] = Growth inhibition of human OVCAR3 cells assessed as cell growth at 10^-4 M incubated for 48 hrs by sulforhodamine B assay; conditions: OVCAR-3, 48 h, read-out: Activity
CCRF-CEM = assay: Growth inhibition of human CCRF-CEM cells assessed as cell growth at 10 uM incubated for 48 hrs by sulforhodamine B assay; conditions: read-out: Activity
How it was run: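 One-dose screen at 10 µM final. Cells are plated at 5,000–40,000 per well according to doubling time and preincubated 24 h at 37 °C, 5% CO₂. Compound (DMSO stock diluted in medium with 50 µg/ml gentamicin) is then added for 48 h. Growth percent is read by sulforhodamine B staining, absorbance at 515 nm.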

[10] = Growth inhibition of human OVCAR8 cells assessed as cell growth at 10^-8 M incubated for 48 hrs by sulforhodamine B assay; conditions: OVCAR-8, 48 h, read-out: Activity
[11] = Growth inhibition of human Hs 578T cells assessed as cell growth at 10^-7 M incubated for 48 hrs by sulforhodamine B assay; conditions: read-out: Activity
[12] = Growth inhibition of human OVCAR5 cells assessed as cell growth at 10^-5 M incubated for 48 hrs by sulforhodamine B assay; conditions: OVCAR-5, 48 h, read-out: Activity
[13] = Growth inhibition of human SF268 cells incubated for 48 hrs by sulforhodamine B assay; conditions: SF-268, 48 h; how it was run: as §1
KM12 = assay: Growth inhibition of human KM12 cells assessed as cell growth at 10 uM incubated for 48 hrs by sulforhodamine B assay; conditions: KM12, 48 h, read-out: Activity
NCI/ADR-RES = assay: Growth inhibition of human NCI/ADR-RES cells assessed as cell growth at 10 uM incubated for 48 hrs by sulforhodamine B assay; conditions: read-out: Activity
[14] = Growth inhibition of human SNB75 cells assessed as cell growth at 10^-8 M incubated for 48 hrs by sulforhodamine B assay; conditions: SNB-75, 48 h, read-out: Activity
[15] = Growth inhibition of human HCT116 cells incubated for 48 hrs by sulforhodamine B assay; conditions: HCT-116, 48 h; how it was run: as §2
T47D [16] = assay: Growth inhibition of human T47D cells assessed as cell growth at 10^-8 M incubated for 48 hrs by sulforhodamine B assay; conditions: read-out: Activity
[17] = Growth inhibition of human LOXIMVI cells assessed as cell growth at 10^-6 M incubated for 48 hrs by sulforhodamine B assay; conditions: LOX IMVI, read-out: Activity
[18] = Growth inhibition of human BT549 cells assessed as cell growth at 10^-7 M incubated for 48 hrs by sulforhodamine B assay; conditions: BT-549, 48 h, read-out: Activity; how it was run: as §3
ACHN = assay: Growth inhibition of human ACHN cells assessed as cell growth at 10^-7 M incubated for 48 hrs by sulforhodamine B assay; conditions: read-out: Activity; how it was run: as §3
[19] = Growth inhibition of human LOXIMVI cells assessed as cell growth at 10^-4 M incubated for 48 hrs by sulforhodamine B assay; conditions: LOX IMVI, read-out: Activity
EKVX = assay: Growth inhibition of human EKVX cells assessed as cell growth at 10^-5 M incubated for 48 hrs by sulforhodamine B assay; conditions: read-out: Activity; how it was run: as §2

Clc1ccc(-c2nc(Nc3ccc(-c4nc5ccccc5[nH]4)cc3)nc(N3CCOCC3)n2)cc1
GI50 (T47D [1]; read-out: GI50): 376 nM | TGI (T47D [1]; read-out: TGI): 1720 nM | GI50 (T47D [1]; read-out: pGI50 (converted)): 380 nM | TGI (T47D [1]; read-out: pTGI (converted)): 1740 nM | growth at 0.1 µM [2]: 93% | growth at 100 µM (NCI-H322M): -22% | growth at 0.01 µM (786-0 [3]): 99% | growth at 10 µM [4]: -74.7% | growth at 0.1 µM [5]: 99% | growth at 0.01 µM [6]: 94% | growth at 10 µM (786-0 [7]): -87% | GI50 ([8]; read-out: GI50): 216 nM | TGI ([8]; read-out: TGI): 567 nM | GI50 ([8]; read-out: pGI50 (converted)): 214 nM | TGI ([8]; read-out: pTGI (converted)): 562 nM | growth at 100 µM [9]: -71% | growth at 10 µM (CCRF-CEM): -91.5% | growth at 0.01 µM [10]: 104% | growth at 0.1 µM [11]: 87% | growth at 10 µM [12]: -79% | GI50 ([13]; read-out: GI50): 311 nM | TGI ([13]; read-out: TGI): 1080 nM | GI50 ([13]; read-out: pGI50 (converted)): 309 nM | TGI ([13]; read-out: pTGI (converted)): 1070 nM | growth at 10 µM (KM12): -91.3% | growth at 10 µM (NCI/ADR-RES): -87.5% | growth at 0.01 µM [14]: 83% | GI50 ([15]; read-out: GI50): 177 nM | TGI ([15]; read-out: TGI): 346 nM | GI50 ([15]; read-out: pGI50 (converted)): 178 nM | TGI ([15]; read-out: pTGI (converted)): 347 nM | growth at 0.01 µM (T47D [16]): 99% | growth at 1 µM [17]: -64% | growth at 0.1 µM [18]: 93% | growth at 0.1 µM (ACHN): 99% | growth at 100 µM [19]: 2% | growth at 10 µM (EKVX): -80%
